According to ChEMBL document CHEMBL3745617 (J Med Chem, 2015):
pIC50: −log10 of the molar value. Calls of active or inactive are those of the source. The rule behind the calls is not given here.

Experiments:
[1] = Cell cycle arrest in human MOLM14 cells assessed as accumulation at G0/G1 phase at 0.03 to 1 uM after 24 hrs by flow cytometry; type: functional, cell-based; conditions: MOLM-14
[2] = system: Receptor-type tyrosine-protein kinase FLT3 (Homo sapiens), P36888 [D835V]; conditions: BaF3
Mus musculus = experiment: Toxicity in nu/nu mouse xenografted with human MV4-11 cells assessed as body weight at 12.5 to 50 mg/kg/day administered via oral gavge; type: organism-based; conditions: in vivo
How it was run: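 Female nu/nu mice carried established MV4-11 xenografts. Daily oral gavage of 12.5, 25.0 or 50.0 mg/kg/d, or vehicle, began once tumors reached 200 to 400 mm3. Each group had 5 animals, and body weight was tracked over a 22-day treatment period. Data are given as mean ± SEM.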

[3] = Apparent volume of distribution in Sprague-Dawley rat at 1 mg/kg, iv; type: ADME, organism-based; conditions: in vivo, read-out: Vd(app)
[4] = biological target: Receptor-type tyrosine-protein kinase FLT3 (Homo sapiens) (UniProt P36888); conditions: MOLM-14, 0.03 to 3 uM
[5] = system: Receptor-type tyrosine-protein kinase FLT3 (Homo sapiens), P36888 [UNDEFINED MUTATION]; conditions: BaF3
[6] = system: Receptor-type tyrosine-protein kinase FLT3 (Homo sapiens), P36888 [D835H]; conditions: BaF3
[7] = Oral bioavailability in Sprague-Dawley rat at 10 mg/kg; type: ADME, organism-based; conditions: in vivo
[8] = biological target: Tyrosine-protein kinase HCK (Homo sapiens) (UniProt P08631); experiment: Inhibition of HCK (unknown origin) expressed in BaF3 cells assessed as inhibition of cell proliferation after 72 hrs by CelltiterGlo assay; type: cell-based
[9] = biological target: Receptor-type tyrosine-protein kinase FLT3 (Homo sapiens) (UniProt P36888); conditions: MV4-11, 0.03 to 3 uM
MV4-11 = experiment: Antitumor activity against human MV4-11 cells xenografted in nu/nu mouse assessed as tumor weight at 12.5 mg/kg/day administered via oral gavage measured after 22 days of treatment (reference value: 2.5 g); type: functional
[10] = biological target: Receptor-type tyrosine-protein kinase FLT3 (Homo sapiens) (UniProt P36888); conditions: MOLM-13, 0.03 to 3 uM
[11] = biological target: Tyrosine-protein kinase HCK (Homo sapiens) (UniProt P08631); experiment: Inhibition of HCK (unknown origin) assessed as remaining activity at 1 uM relative to control
How it was run: (§1)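 KinomeScan competitive binding panel of 468 kinases. Compound tested at a single 1 µM concentration. Read-out is percent of kinase activity remaining relative to a DMSO control.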

[12] = biological target: Epidermal growth factor receptor (Homo sapiens) (UniProt P00533); experiment: Inhibition of EGFR (unknown origin) expressed in BaF3 cells assessed as inhibition of cell proliferation after 72 hrs by CelltiterGlo assay; type: cell-based
[13] = Half life in Sprague-Dawley rat at 10 mg/kg, po; type: ADME, organism-based; conditions: in vivo
[14] = biological target: Receptor-type tyrosine-protein kinase FLT3 (Homo sapiens) (UniProt P36888); conditions: MV4-11, 0.03 to 3 uM; remark: listed apart in the source
[15] = biological target: Tyrosine-protein kinase JAK2 (Homo sapiens) (UniProt O60674); experiment: Inhibition of JAK2 (unknown origin) expressed in BaF3 cells assessed as inhibition of cell proliferation after 72 hrs by CelltiterGlo assay; type: cell-based
[16] = Cmax in Sprague-Dawley rat at 1 mg/kg, iv; type: ADME, organism-based; set-up: dose 1 mg/kg, route intravenous; conditions: in vivo
[17] = Antiproliferative activity against human MOLM13 cells after 72 hrs by CelltiterGlo assay; type: functional; conditions: MOLM-13, 72 h
[18] = biological target: Platelet-derived growth factor receptor beta (Homo sapiens) (UniProt P09619); experiment: Inhibition of PDGFRB (unknown origin) assessed as remaining activity at 1 uM relative to control
[19] = biological target: Receptor-type tyrosine-protein kinase FLT3 (Homo sapiens) (UniProt P36888); conditions: MOLM-13, 0.03 to 3 uM; remark: listed apart in the source
[20] = biological target: Mast/stem cell growth factor receptor Kit (Homo sapiens, UniProt P10721); experiment: Inhibition of c-KIT (unknown origin) by ADP-Glo assay
How it was run: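 Biochemical activity assay in ADP-Glo format using purified c-KIT kinase protein. It was run to confirm the binding-panel findings.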

[21] = AUC (0 to infinity) in Sprague-Dawley rat at 1 mg/kg, iv; type: ADME, organism-based; set-up: dose 1 mg/kg, route intravenous, time infinity; conditions: in vivo
[22] = Antiproliferative activity against human JVM2 cells after 72 hrs by CelltiterGlo assay; type: functional; conditions: JVM-2, 72 h
[23] = biological target: Receptor-type tyrosine-protein kinase FLT3 (Homo sapiens) (UniProt P36888); conditions: MOLM-13, 0.03 to 3 uM; remark: listed apart in the source
[24] = biological target: Receptor-type tyrosine-protein kinase FLT3 (Homo sapiens) (UniProt P36888); conditions: MOLM-13, 0.03 to 3 uM; remark: listed apart in the source
[25] = biological target: Tyrosine-protein kinase Blk (Homo sapiens) (UniProt P51451); experiment: Inhibition of BLK (unknown origin) assessed as remaining activity at 1 uM relative to control; how it was run: as §1
[26] = biological target: Receptor-type tyrosine-protein kinase FLT3 (Homo sapiens) (UniProt P36888); conditions: MOLM-14, 0.03 to 3 uM; remark: listed apart in the source
[27] = Antiproliferative activity against human NAMALWA cells after 72 hrs by CelltiterGlo assay; type: functional; conditions: NAMALVA
[28] = Antiproliferative activity against human NB4 cells after 72 hrs by CelltiterGlo assay; type: functional; conditions: NB-4, 72 h
[29] = AUC(0 to t) in Sprague-Dawley rat at 10 mg/kg, po; type: ADME, organism-based; conditions: in vivo
[30] = biological target: Proto-oncogene tyrosine-protein kinase receptor Ret (Homo sapiens) (UniProt P07949); experiment: Inhibition of RET (unknown origin) expressed in BaF3 cells assessed as inhibition of cell proliferation after 72 hrs by CelltiterGlo assay; type: cell-based
[31] = biological target: Tyrosine-protein kinase Srms (Homo sapiens) (UniProt Q9H3Y6); experiment: Inhibition of SRMS (unknown origin) assessed as remaining activity at 1 uM relative to control
How it was run: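 KinomeScan competition binding panel of 468 kinases, with the compound tested at 1 µM. Each kinase's result is reported as percent activity remaining relative to a DMSO control.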

[32] = system: Receptor-type tyrosine-protein kinase FLT3 (Homo sapiens), P36888 [UNDEFINED MUTATION]; conditions: BaF3; remark: listed apart in the source
[33] = AUC (0 to t) in Sprague-Dawley rat at 1 mg/kg, iv; type: ADME, organism-based; conditions: in vivo
[34] = biological target: Tyrosine-protein kinase BTK (Homo sapiens, UniProt Q06187); experiment: Inhibition of BTK (unknown origin) by ADP-Glo assay
[35] = biological target: Receptor-type tyrosine-protein kinase FLT3 (Homo sapiens) (UniProt P36888); conditions: MOLM-14, 0.03 to 3 uM; remark: listed apart in the source
MOLM-14 = experiment: Induction of apoptosis in human MOLM14 cells assessed as cleaved caspase-3 level at 0.03 to 1 uM after 24 hrs by immunoblot analysis; type: functional, cell-based

Sequence of Tyrosine-protein kinase HCK (Homo sapiens) (P08631 2-526 limits assumed): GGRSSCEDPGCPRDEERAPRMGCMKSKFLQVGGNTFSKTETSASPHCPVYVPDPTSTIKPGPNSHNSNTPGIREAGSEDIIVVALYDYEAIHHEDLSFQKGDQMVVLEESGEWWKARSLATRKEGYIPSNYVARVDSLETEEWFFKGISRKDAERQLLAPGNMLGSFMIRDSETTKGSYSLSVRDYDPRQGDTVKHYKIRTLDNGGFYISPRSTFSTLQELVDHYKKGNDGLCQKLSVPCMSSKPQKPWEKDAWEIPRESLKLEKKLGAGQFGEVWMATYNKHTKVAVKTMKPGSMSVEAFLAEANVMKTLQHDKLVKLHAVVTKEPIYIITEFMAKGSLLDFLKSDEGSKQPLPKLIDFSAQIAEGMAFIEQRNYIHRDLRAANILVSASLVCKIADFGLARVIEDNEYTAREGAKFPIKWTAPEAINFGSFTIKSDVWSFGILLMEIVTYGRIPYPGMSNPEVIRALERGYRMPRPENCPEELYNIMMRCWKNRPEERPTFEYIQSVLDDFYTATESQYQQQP
Sequence of Epidermal growth factor receptor (Homo sapiens) (P00533 whole entry): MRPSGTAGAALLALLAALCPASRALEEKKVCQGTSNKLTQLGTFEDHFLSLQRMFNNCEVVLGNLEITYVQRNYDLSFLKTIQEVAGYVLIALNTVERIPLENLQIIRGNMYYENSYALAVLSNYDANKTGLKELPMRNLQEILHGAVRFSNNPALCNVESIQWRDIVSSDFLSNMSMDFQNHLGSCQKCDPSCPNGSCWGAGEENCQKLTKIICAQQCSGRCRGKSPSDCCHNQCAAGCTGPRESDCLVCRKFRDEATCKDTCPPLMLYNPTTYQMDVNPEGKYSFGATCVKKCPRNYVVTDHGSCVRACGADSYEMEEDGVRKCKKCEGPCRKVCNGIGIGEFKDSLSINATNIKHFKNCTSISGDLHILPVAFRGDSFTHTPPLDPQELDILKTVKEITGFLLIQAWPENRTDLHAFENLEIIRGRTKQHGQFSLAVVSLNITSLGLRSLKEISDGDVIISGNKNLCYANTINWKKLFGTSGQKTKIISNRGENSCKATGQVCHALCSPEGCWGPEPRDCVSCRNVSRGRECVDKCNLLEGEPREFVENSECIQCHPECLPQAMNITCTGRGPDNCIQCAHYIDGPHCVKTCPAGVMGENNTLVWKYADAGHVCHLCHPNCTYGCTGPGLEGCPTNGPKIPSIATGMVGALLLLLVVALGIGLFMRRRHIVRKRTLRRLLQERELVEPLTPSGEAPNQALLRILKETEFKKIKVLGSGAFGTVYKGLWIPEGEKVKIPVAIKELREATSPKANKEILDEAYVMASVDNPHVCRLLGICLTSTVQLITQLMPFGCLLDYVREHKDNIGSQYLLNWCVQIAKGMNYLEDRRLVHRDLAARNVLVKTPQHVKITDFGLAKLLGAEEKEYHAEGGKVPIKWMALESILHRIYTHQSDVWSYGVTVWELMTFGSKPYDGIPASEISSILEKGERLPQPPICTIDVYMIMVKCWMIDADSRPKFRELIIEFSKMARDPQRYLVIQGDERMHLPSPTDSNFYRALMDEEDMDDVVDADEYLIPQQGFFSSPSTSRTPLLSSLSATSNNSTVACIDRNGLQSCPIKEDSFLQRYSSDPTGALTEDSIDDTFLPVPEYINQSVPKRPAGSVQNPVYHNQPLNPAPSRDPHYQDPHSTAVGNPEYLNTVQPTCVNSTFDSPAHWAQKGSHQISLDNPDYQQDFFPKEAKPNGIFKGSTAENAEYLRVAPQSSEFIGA
Sequence of Platelet-derived growth factor receptor beta (Homo sapiens) (P09619 whole entry): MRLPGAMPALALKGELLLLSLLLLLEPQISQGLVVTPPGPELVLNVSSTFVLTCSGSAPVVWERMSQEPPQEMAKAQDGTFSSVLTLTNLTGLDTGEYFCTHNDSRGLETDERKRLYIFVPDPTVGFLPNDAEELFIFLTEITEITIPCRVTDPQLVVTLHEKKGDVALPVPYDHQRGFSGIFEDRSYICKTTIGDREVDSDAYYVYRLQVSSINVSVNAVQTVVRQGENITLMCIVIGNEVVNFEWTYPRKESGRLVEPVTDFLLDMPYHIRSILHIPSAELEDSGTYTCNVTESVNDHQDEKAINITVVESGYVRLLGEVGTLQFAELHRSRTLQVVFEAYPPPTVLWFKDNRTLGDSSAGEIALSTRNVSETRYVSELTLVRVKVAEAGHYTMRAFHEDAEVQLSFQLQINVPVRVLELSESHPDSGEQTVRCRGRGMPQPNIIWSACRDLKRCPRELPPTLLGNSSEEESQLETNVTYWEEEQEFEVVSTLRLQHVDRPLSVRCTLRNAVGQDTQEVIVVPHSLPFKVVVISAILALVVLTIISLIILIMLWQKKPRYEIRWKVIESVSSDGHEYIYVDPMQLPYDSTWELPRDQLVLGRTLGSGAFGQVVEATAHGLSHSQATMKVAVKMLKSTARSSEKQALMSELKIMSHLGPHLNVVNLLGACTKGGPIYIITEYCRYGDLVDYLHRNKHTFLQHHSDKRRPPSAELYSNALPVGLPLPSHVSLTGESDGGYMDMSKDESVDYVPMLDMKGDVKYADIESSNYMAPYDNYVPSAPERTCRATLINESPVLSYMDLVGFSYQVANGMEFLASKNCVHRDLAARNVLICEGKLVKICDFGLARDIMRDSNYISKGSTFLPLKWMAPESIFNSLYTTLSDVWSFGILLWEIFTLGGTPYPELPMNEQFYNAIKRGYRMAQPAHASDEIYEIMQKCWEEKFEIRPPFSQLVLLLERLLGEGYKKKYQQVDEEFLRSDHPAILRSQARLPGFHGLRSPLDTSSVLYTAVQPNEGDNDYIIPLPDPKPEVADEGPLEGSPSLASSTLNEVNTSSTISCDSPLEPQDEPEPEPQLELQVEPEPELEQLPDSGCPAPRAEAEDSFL
Sequence of Tyrosine-protein kinase Blk (Homo sapiens) (P51451 2-505 limits assumed): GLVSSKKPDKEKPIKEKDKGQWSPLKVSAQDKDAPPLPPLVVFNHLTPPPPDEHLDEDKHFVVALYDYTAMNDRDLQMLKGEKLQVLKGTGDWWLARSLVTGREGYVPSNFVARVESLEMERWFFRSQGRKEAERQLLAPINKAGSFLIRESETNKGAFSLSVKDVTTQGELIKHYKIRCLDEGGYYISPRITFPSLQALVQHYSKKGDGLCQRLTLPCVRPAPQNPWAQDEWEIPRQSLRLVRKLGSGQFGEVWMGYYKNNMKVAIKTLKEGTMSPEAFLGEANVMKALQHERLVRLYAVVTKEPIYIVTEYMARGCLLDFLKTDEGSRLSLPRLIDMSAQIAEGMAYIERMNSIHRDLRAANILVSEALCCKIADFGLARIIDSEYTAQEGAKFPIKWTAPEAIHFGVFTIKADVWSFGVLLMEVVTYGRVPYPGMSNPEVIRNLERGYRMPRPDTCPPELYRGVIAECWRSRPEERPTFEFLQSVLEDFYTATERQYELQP
Sequence of Proto-oncogene tyrosine-protein kinase receptor Ret (Homo sapiens) (P07949 whole entry): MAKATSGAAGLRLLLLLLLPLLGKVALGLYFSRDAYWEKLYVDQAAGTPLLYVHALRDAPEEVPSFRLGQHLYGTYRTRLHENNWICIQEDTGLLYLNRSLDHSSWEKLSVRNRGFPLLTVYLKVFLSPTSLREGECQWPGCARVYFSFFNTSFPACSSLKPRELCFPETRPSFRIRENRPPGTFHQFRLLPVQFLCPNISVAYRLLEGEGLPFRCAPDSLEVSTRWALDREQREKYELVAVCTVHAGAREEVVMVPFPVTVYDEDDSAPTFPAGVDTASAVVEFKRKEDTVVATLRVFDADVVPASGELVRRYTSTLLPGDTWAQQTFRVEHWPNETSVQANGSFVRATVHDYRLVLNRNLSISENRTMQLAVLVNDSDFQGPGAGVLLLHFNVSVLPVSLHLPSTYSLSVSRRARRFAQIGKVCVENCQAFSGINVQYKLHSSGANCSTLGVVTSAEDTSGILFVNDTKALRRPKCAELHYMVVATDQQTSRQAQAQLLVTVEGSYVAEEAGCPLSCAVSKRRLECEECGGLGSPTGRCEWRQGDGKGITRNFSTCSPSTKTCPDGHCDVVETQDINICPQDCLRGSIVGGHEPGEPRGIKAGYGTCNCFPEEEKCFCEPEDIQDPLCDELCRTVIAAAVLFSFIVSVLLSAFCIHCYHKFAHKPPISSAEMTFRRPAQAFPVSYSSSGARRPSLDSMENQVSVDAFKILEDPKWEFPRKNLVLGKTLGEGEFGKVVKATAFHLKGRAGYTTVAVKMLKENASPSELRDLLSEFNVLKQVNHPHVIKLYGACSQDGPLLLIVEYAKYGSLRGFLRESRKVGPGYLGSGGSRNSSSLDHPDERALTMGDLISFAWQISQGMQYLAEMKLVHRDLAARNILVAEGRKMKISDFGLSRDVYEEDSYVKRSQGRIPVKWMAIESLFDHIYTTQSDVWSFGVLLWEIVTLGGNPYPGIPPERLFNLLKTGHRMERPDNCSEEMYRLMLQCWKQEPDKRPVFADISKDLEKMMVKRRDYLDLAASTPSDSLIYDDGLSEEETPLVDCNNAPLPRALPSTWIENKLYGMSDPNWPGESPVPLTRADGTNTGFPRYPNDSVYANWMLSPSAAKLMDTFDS
Sequence of Tyrosine-protein kinase Srms (Homo sapiens) (Q9H3Y6 whole entry): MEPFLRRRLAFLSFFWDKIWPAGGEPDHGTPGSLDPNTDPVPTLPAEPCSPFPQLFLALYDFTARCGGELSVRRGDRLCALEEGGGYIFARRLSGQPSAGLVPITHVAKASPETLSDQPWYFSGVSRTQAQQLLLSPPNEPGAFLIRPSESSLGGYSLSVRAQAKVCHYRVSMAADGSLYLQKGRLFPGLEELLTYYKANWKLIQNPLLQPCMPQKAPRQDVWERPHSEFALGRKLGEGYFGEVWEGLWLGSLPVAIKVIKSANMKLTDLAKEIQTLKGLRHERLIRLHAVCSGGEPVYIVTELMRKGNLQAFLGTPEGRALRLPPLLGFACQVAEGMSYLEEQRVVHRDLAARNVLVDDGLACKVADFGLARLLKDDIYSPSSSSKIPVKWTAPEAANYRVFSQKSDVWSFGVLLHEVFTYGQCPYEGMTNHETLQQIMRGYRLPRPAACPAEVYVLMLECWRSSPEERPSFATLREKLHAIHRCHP

Q: What does the source list for `CN(C)CC(=O)N1CCC[C@@H](n2nc(-c3ccc(Oc4ccccc4)cc3)c3c(N)ncnc32)C1`?
A: Activity [1]: Active; GI50 [2]: 3 nM; Activity (Mus musculus): Non-toxic; Vd [3]: 3.23 L/kg; inhibition [4]: Active; GI50 [5]: 170 nM; GI50 [6]: 4 nM; bioavailability [7]: 30.4%; GI50 [8]: 880 nM; inhibition [9]: Active; Activity (MV4-11): 1.54 g; inhibition [10]: Active; Activity [11]: 0.5%; GI50 [12]: 1800 nM; half-life [13]: 1.24 h; inhibition [14]: Active; GI50 [15]: 300 nM; Cmax [16]: 1500 ng/mL; GI50 [17]: 21 nM; Activity [18]: 0.35%; inhibition [19]: Active; pIC50 [20]: 6.25; AUC(0-inf) [21]: 619 ng·h/mL; GI50 [22]: 2600 nM; inhibition [23]: Active; inhibition [24]: Active; Activity [25]: 0.1%; inhibition [26]: Active; GI50 [27]: 6400 nM; GI50 [28]: 3800 nM; AUC(0-t) [29]: 1830 ng·h/mL; GI50 [30]: 650 nM; Activity [31]: 0%; GI50 [32]: 220 nM; AUC(0-t) [33]: 607 ng·h/mL; pIC50 [34]: 6.38; inhibition [35]: Active; Activity (MOLM-14): Active
